Converted amounts (≈) assume the structure as drawn.
Experiments:
Plasmodium falciparum = experiment: Antimalarial activity against Plasmodium falciparum K1 in human erythrocytes after 48 hrs by [3H]hypoxanthine uptake; assay type: functional, organism-based
How it was run: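 Infected human red cells with chloroquine/pyrimethamine-resistant K1 strain exposed to serial dilutions 48 h, 37 °C, reduced O2/elevated CO2; [³H]-hypoxanthine then added, 24 h further incubation, harvested on glass fibre filters, scintillation counted. IC50 from sigmoidal inhibition curve; duplicate, repeated at least once.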

Leishmania donovani = experiment: Antileishmanial activity against Leishmania donovani; assay type: functional, organism-based
[1] = Cytotoxicity against rat L6 cells after 72 hrs by alamar blue assay; assay type: cell-based
How it was run: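 L-6 cells in RPMI 1640 with 10% FBS exposed to serial drug dilutions, protocol closely following the T. b. rhodesiense assay; viability read with Alamar Blue, expressed as IC50.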

[2] = tested on: Trypanosoma brucei rhodesiense; experiment: Antitrypanosomal activity against Trypanosoma brucei rhodesiense after 72 hrs by alamar blue assay; assay type: functional, organism-based
How it was run: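 STIB 900 trypanosomes in Minimum Essential Medium with 2-mercaptoethanol and 15% heat-inactivated horse serum, serial drug dilutions, 72 h at 37 °C, 5% CO2; Alamar Blue added, 2–4 h more, fluorescence read ex 530/em 590 nm. Signal expressed as percent of control; IC50 determined.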

Trypanosoma cruzi = experiment: Antitrypanosomal activity against Trypanosoma cruzi Tulahuen strain C2C4 containing galactosidase gene in rat L6 cells after 4 days; assay type: functional, organism-based; settings: L6, 96 h
How it was run: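 L-6 cells seeded 2000/well in RPMI 1640, 10% FBS, 2 mM L-glutamine; after 24 h, 5000 Lac Z trypomastigotes added with serial drug dilutions, 4 days at 37 °C, 5% CO2. CPRG/Nonidet substrate added, colour read at 540 nm after 2–4 h; IC50 from sigmoidal inhibition curve.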

Row | IC50 (Plasmodium falciparum) [µg/mL] | IC50 (Leishmania donovani) [µg/mL] | IC50 [2] [µg/mL] | IC50 (Trypanosoma cruzi) [µg/mL] | SMILES | IC50 at 72 h [1] [µg/mL]
1 | 1.98 (≈ 4.87 µM) | > 30 | 5.86 (≈ 14.4 µM) | 30.1 (≈ 73.9 µM) | COc1c(-c2c(C)cc(OC)c3c(OC)cccc23)c(O)cc2c1[C@@H](C)N[C@H](C)C2 [ANCISTROCONGOLINE D] | 27.7 (≈ 68 µM)
2 |  |  |  | 0.382 (≈ 1.47 µM) | O=C(Cn1ccnc1[N+](=O)[O-])NCc1ccccc1 [BENZNIDAZOLE] | 

Second part, the compound before the results:

Row | SMILES | IC50 (Plasmodium falciparum) [µg/mL] | IC50 (Leishmania donovani) [µg/mL] | IC50 [2] [µg/mL] | IC50 (Trypanosoma cruzi) [µg/mL] | IC50 at 72 h [1] [µg/mL]
3 | COc1cc(O)c2c(c1-c1ccc(OC)c3c(OC)cc(C)cc13)C[C@@H](C)N(C)[C@@H]2C [ANCISTROCONGOLINE B] | 0.158 (≈ 0.375 µM) | 18.8 (≈ 44.6 µM) | 2.54 (≈ 6.03 µM) | 17.4 (≈ 41.3 µM) | 33.4 (≈ 79.2 µM)
4 | COc1cc(C)cc2c(-c3c(O)cc(O)c4c3C[C@@H](C)N[C@@H]4C)ccc(O)c12 [KORUPENSAMINE A] | 0.164 (≈ 0.432 µM) | 25.1 (≈ 66.1 µM) | 1.87 (≈ 4.93 µM) | 14.5 (≈ 38.2 µM) | 38 (≈ 100 µM)
5 | COc1cc(O)c(-c2ccc(OC)c3c(OC)cc(C)cc23)c2c1[C@@H](C)N(C)[C@H](C)C2 [ANCISTROCONGOLINE C] | 3 (≈ 7.12 µM) | 19.3 (≈ 45.8 µM) | 15.9 (≈ 37.7 µM) | ≥ 90 | ≥ 90
6 | COc1cc(C)cc2c(-c3c(O)cc(O)c4c3C[C@@H](C)N(C)[C@@H]4C)ccc(O)c12 [ANCISTROCONGOLINE A] | 0.214 (≈ 0.544 µM) |  | 2.97 (≈ 7.55 µM) | 39.9 (≈ 101 µM) | 90 (≈ 229 µM)
7 | C[C@@H]1CC[C@H]2[C@@H](C)C(=O)O[C@@H]3O[C@@]4(C)CC[C@@H]1[C@]32OO4 [ARTEMISININ] | 0.001 (≈ 0.00354 µM) |  |  |  | 
